Measurements published in ChEMBL document CHEMBL5030534, “Discovery of Novel Anti-Breast-Cancer Inhibitors by Synergistically Antagonizing Microtubule Polymerization and Aryl Hydrocarbon Receptor Expression” (J Med Chem, 2021).
The source made the active and inactive calls. The rule behind the calls is not given here.

What was measured:
[1] = tested on: MCF7; assay: Cell cycle arrest in human MCF7 cells assessed as decrease in Cdc25c protein expression; format: functional, cell-based; settings: dose 1-4 nM
In short: (§1)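 MCF-7 seeded 4 × 10⁵ per well for 24 h, then DMSO or compound at 1, 2, 4 nM for 24 h. Lysates protein-normalized to 3 mg/mL by BCA, resolved on 4–20% SDS-PAGE and immunoblotted. Bands quantified relative to β-actin (cell-cycle proteins) or GAPDH (apoptosis proteins); n = 3.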

[2] = tested on: MCF7; assay: Antiproliferative activity against human MCF7 cells assessed as reduction in cell viability incubated for 48 hrs by MTT assay; format: functional, cell-based; settings: MCF7, 48 h
In short: (§2)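 Cells seeded at 5 × 10³ per well, incubated overnight, then exposed to a range of compound concentrations for 48 h. MTT added for 4 h, medium replaced with DMSO, absorbance read at 570 nm. MCF-7, L-O2 grown in DMEM; MCF-10A, MCF-7/ADR in RPMI 1640. Three independent runs.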

[3] = tested on: MCF-10A; assay: Antiproliferative activity against human MCF-10A cells assessed as reduction in cell viability incubated for 48 hrs by MTT assay; format: cell-based; in short: as §2
[4] = biological target: Tubulin beta (Homo sapiens) (UniProt P68371+Q9H4B7+Q13509+P04350+Q3ZCM7+P07437+Q13885+Q9BVA1+Q9BUF5+A6NNZ2); assay: Inhibition of beta-tubulin polymerization in human MCF7 cells assessed as inhibition of EBI-beta-tubulin adduct formation at 1 to 4 nM measured after 2 hrs by Western blot-based EBI competition assay; format: cell-based; settings: dose 1-4 nM
[5] = tested on: MCF7; assay: Cell cycle arrest in human MCF7 cells assessed as decrease in Cdc2 protein expression; format: functional, cell-based; settings: dose 1-4 nM; in short: as §1
[6] = tested on: MCF7; assay: Induction of apoptosis in human MCF7 cells assessed as viable cells at 0.5 nM measured after 24 hrs by Annexin V-FITC and PI staining based flow cytometry assay (reference value: 96.8%); format: functional; settings: read-out: Activity
[7] = tested on: MCF7; assay: Induction of apoptosis in human MCF7 cells assessed as late apoptotic cells at 0.5 nM measured after 24 hrs by Annexin V-FITC and PI staining based flow cytometry assay (reference value: 2.06%); format: functional
[8] = tested on: MCF7; assay: Induction of apoptosis in human MCF7 cells assessed as increase in Bax protein expression at 1 to 4 nM; format: functional, cell-based; settings: dose 1-4 nM; in short: as §1
[9] = tested on: MCF7; assay: Induction of apoptosis in human MCF7 cells assessed as increase in Bad protein expression at 1 to 4 nM; format: functional, cell-based; settings: dose 1-4 nM; in short: as §1
[10] = tested on: MCF7; assay: Induction of mitochondrial membrane potential loss in human MCF7 cells at 0.5 nM measured after 24 hrs by JC-1 staining based flow cytometry analysis (reference value: 3.01%); format: functional
[11] = tested on: MCF7; assay: Inhibition of AhR signalling in human MCF7 cells assessed as reduction in AhR level incubated for 24 hrs by Western blot analysis; format: functional, cell-based; settings: dose 1-4 nM
In short: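 MCF-7 cells seeded 4 × 10⁵ per well, grown 24 h, then exposed to DMSO or 1, 2, 4 nM for 24 h; BAY 2416964 served as AhR antagonist reference. Lysates adjusted to 3 mg/mL protein by BCA, resolved on 4−20% SDS-PAGE, immunoblotted; AhR and CYP1A1 bands normalized to GAPDH. Three independent runs.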

[12] = tested on: MCF7; assay: Inhibition of cell migration in human MCF7 cells at 2 nM incubated for 24 hrs in presence of DMBA by inverted fluorescence microscopic method (reference value: 11.51%); format: functional; set-up: scale not given: the % may be the effect or the level left
[13] = tested on: MCF7; assay: Antitumor activity against human MCF7 cells xenografted in BALB/c nude mouse assessed as decrease in tumor weight at 0.5 mg/kg, iv administered every 2 days for 21 days and measured every 2 days; format: functional; set-up: scale not given: the % may be the effect or the level left; settings: time 21 day
In short: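 MCF-7 cells (6 × 10⁶) injected subcutaneously into right flank of BALB/c nude mice; after 7 days animals randomized, eight per group. Dosing iv every 2 days for 21 days, vehicle 10% DMSO/5% Tween 80/85% saline. Tumor size and body weight recorded every 2 days; tumors excised and weighed at sacrifice.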

[14] = Toxicity in BALB/c mouse xenografted with human MCF7 cells assessed as change in body weight at 0.5 to 1 mg/kg, iv administered every 2 days for 21 days; format: organism-based; settings: in vivo, 504 h, dose 0.5-1 mg/kg, time 21 day
In short: (§3)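 Nude mice given 6 × 10⁶ MCF-7 cells subcutaneously on right flank; after 7 days randomized, eight per group. iv dosing every 2 days at 0.5 or 1 mg/kg; vehicle 10% DMSO/5% Tween 80/85% saline; paclitaxel 10 mg/kg and CA-4 20 mg/kg references. Body weight every 2 days; killed after 21 days; organs fixed, paraffin-sectioned, H&E stained.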

[15] = Toxicity in BALB/c nude mouse xenografted with human MCF7 cells assessed as effect on spleen at 0.5 to 1 mg/kg, iv administered every 2 days for 21 days by H and E staining based assay; format: organism-based; settings: in vivo, 504 h, dose 0.5-1 mg/kg, time 21 day; in short: as §3
[16] = tested on: MCF7; assay: Antitumor activity against human MCF7 cells xenografted in BALB/c nude mouse assessed as reduction in tumor microvessel density at 1 mg/kg, iv administered every 2 days and measured after 21 days by immunohistochemistry analysis; format: functional, organism-based; settings: time 21.0 day
In short: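 Same subcutaneous MCF-7 nude-mouse xenografts dosed iv every 2 days for 21 days. Tumors then fixed, paraffin-embedded and sectioned. Apoptotic cells detected by TUNEL fluorescent staining with DNA counterstain; microvessel density measured by anti-CD31 immunohistochemistry.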

[17] = tested on: MCF7; assay: Induction of ROS generation in human MCF7 cells at 2 nM measured after 24 hrs in presence of N-acetylcysteine by DCFH-DA staining based flow cytometric analysis; format: functional
In short: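 MCF-7 seeded 4 × 10⁵ per well for 24 h, then DMSO or 0.5, 1, 2 nM for 24 h. Loaded with DCFH-DA for 30 min in the dark, resuspended in serum-free medium, DCF fluorescence measured by flow cytometry. For scavenger condition, 2.5 mM N-acetyl-L-cysteine pretreatment, then 2 nM for 24 h. Three runs.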

[18] = tested on: MCF7; assay: Induction of apoptosis in human MCF7 cells assessed as viable cells at 1 nM measured after 24 hrs by Annexin V-FITC and PI staining based flow cytometry assay (reference value: 96.8%); format: functional; settings: read-out: Activity
[19] = tested on: MCF7; assay: Induction of apoptosis in human MCF7 cells assessed as late apoptotic cells at 1 nM measured after 24 hrs by Annexin V-FITC and PI staining based flow cytometry assay (reference value: 2.06%); format: functional
[20] = tested on: MCF7; assay: Induction of apoptosis in human MCF7 cells assessed as viable cells at 2 nM measured after 24 hrs by Annexin V-FITC and PI staining based flow cytometry assay (reference value: 96.8%); format: functional; settings: read-out: Activity
[21] = tested on: MCF7; assay: Induction of apoptosis in human MCF7 cells assessed as necrotic cells at 2 nM measured after 24 hrs by Annexin V-FITC and PI staining based flow cytometry assay (reference value: 0.28%); format: functional
[22] = tested on: MCF7; assay: Induction of mitochondrial membrane potential loss in human MCF7 cells at 1 nM measured after 24 hrs by JC-1 staining based flow cytometry analysis (reference value: 3.01%); format: functional
[23] = tested on: MCF7; assay: Induction of apoptosis in human MCF7 cells assessed as viable cells at 2 nM measured after 24 hrs by Annexin V-FITC and PI staining based flow cytometry assay (reference value: 96.5%); format: functional; settings: read-out: Activity
[24] = Toxicity in BALB/c nude mouse xenografted with human MCF7 cells assessed as effect on lung at 0.5 to 1 mg/kg, iv administered every 2 days for 21 days by H and E staining based assay; format: organism-based; settings: in vivo, 504 h, dose 0.5-1 mg/kg, time 21 day; in short: as §3

Cc1nc(N(C)c2ccc3c(c2)cc(C)n3C)c2ccccc2n1
Activity [1]: Dose-Dependent Effect
IC50 [2]: 0.9 nM
IC50 [3]: 9.3 nM
inhibition [4]: Active
Activity [5]: Dose-Dependent Effect
viability at 0.0005 µM [6]: 95%
Activity [7]: 2.17%
Activity [8]: Active
Activity [9]: Active
Activity [10]: 6.49%
inhibition [11]: Dose-Dependent Effect
Activity [12]: 6.34%
Activity [13]: 73.2%
Activity [14]: Non-Toxic
Activity [15]: Non-Toxic
Activity [16]: Active
Activity [17]: 24.7%
viability at 0.001 µM [18]: 61.5%
Activity [19]: 28.6%
viability at 0.002 µM [20]: 38.3%
Activity [21]: 4.51%
Activity [22]: 6.49%
viability at 0.002 µM [23]: 40.1%
Activity [24]: Non-Toxic
